# Only some compounds are listed: those with a hit (about 2.3% of all), similar ones and a draw of the others.
# TWEAK-Fn14 inh – inhibitors of TWEAK-Fn14 interaction signaling; TWEAK-stimulated Fn14 reporter cells, luciferase luminescence, 8 h; inhibition, % at 10 µM; 360,000 compounds, 2% hits; AID 1159606; in the data active means inhibition above about 50%
# EWS-Fli block – blocks EWS/Fli oncoprotein-driven transcription | A673 NR0B1-luciferase reporter, viability-normalised | inhibition, % at 12.6 µM | 350,000 compounds, 0.67% hits | AID 651661;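 active means mean inhibition of at least 50% after viability correction, with every replicate also passing that limit; inconclusive means mean reaches 50% but only one of two replicates passes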;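 further: firefly luciferase signal divided by Alamar Blue viability fluorescence both relative to DMSO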
# FN deposition inh – fibronectin deposition inhibition. 350,000 compounds, 0.086% hits. AH1F fibroblasts, Alexa488-fibronectin deposition fluorescence, overnight. inhibition, % at 12.6 µM;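 active means mean inhibition across replicates of 30% or more, regardless of how many single replicates reach that level; inconclusive means mean under 30% yet at least half of replicates reach 30%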;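 further: positive control wells lacked labelled fibronectin entirely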
#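 Schedule: 1 h cell adhesion before compound, then overnight fibronectin incubation; test system: AH1F fibroblast monolayer depositing Alexa488-labelled fibronectin into matrix; quantity: 10000 AH1F cells per well; probe or stimulus: fluorescent fibronectin at 24 nM final; signal: fluorescence, ex 485 nm, em 525 nm; evaluation: percent inhibition as loss of matrix-bound fibronectin fluorescence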
# XiGFP reactiv – X-chromosome reactivation activator; XiGFP mouse fibroblasts, % GFP-positive cells imaging, 3 d; cells co-treated with 5-aza-dC sensitizer; scaled so ellipticine positive control = 100%; activation, % at 7.58 µM; 360,000 compounds, 0.055% hits;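 active means mean normalized replicate activation at least 10% and every replicate at or above 10%; inconclusive means only one of the two criteria met; inactive means mean below 10% and not all replicates reach 10%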;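 further: 0% = median of on-plate neutral control wells and 100% = ellipticine 6 µM median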
#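 Schedule: 3 d treatment, 15 min room-temperature fixation; system: 68-5-11 XiGFP fibroblast line; buffer or medium: DMEM plus 5-aza-dC sensitizer; control set: ellipticine 6 µM positive control; compound: one concentration, pinned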
# LGR2 antag – inhibitors of bursicon-induced Drosophila LGR2 receptor cAMP signaling; HEK293 LGR2, CRE-luciferase, bursicon-stimulated, 4 h; inhibition, % at 9.99 µM; 380,000 compounds, 0.35% hits;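 active means drop in luminescence signal, shown as inhibition above about 50% in the replicate tests, limit read from the data, passing the limit was not always enough; inconclusive means probably only some replicates passing the limit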;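 further: agonist challenge used bursicon conditioned medium at about half maximal strength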
# TROY NFkB inh – inhibitors of TROY-dependent NF-kB signaling; Q293 LMP1-TROYcd NF-kB luciferase reporter, 4 h; inhibition, % at 10 µM; 360,000 compounds, 0.98% hits; AID 1347056;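 active means compounds whose plate-normalised and pattern-corrected inhibition of the luciferase reporter signal at the single screening dose is 50% or more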
# Active calls of the source: *; u = inconclusive; x = not tested or not shown.
SMILES,TWEAK-Fn14 inh,EWS-Fli block,FN deposition inh,XiGFP reactiv,LGR2 antag,TROY NFkB inh
O=C(NCCc1ccccc1)c1coc(=O)c(Br)c1,78*,23,1,0,-39,7
COCC(C)n1c(C)cc(C(=O)COC(=O)c2n[nH]c3ccccc23)c1C (stereo unspecified),67*,x,x,x,x,78*
COc1ccc2c3c(n(C)c2c1)[C@H](CO)N(Cc1cccnc1)CC31CN(C(=O)NC(C)C)C1,x,-15,x,0,10,x
C[C@@H]1CCCCO[C@@H](CN(C)Cc2ccc(C(F)(F)F)cc2)[C@H](C)CN([C@@H](C)CO)C(=O)c2cc(NC(=O)C3CCCCC3)ccc2O1,x,7,x,0,34,x
Cc1ccc(-c2nn(-c3ccccc3)cc2/C=C/C(=O)OCC(=O)NC2CC2)o1,26,-2,-2,0,43,56*
COc1cccc(NC(=O)N(C)C[C@@H]2Oc3ncc(C#Cc4ccc(F)cc4)cc3C(=O)N([C@@H](C)CO)C[C@H]2C)c1,x,13,-5,1,21,x
COC(=O)C[C@H]1C=C[C@@H](NS(=O)(=O)c2ccccc2F)[C@@H](CO)O1,x,3,4,0,-14,x
CCOC(=O)c1c(-c2ccccc2)nnn1-c1nc(OCC)nc(N2CCCCC2)n1,53*,x,4,x,x,10
O=c1c2ccccc2nc(/C=C/c2ccc(O)cc2)n1CCc1ccccc1,66*,x,x,0,17,6
CCCN1[C@@H]2c3ccc(-c4ccncc4)c(=O)n3C[C@@H]2[C@@H](CO)[C@@H]1C(=O)OC,x,1,x,0,-8,x
CN1CCC(OC(=O)c2ccc(Cl)cc2Cl)CC1,-1,12,2,0,2,-13
C=CCn1c(-c2ccc(OC)cc2)nc2ccccc21,57*,x,x,x,x,x
C[C@@H]1CN([C@@H](C)CO)C(=O)Cc2cc(NS(=O)(=O)c3cn(C)cn3)ccc2O[C@@H]1CN(C)C,x,-4,x,0,0,x
Cc1cccc(-n2ncc3c(N(CCO)CCO)ncnc32)c1,88*,-92,-2,0,x,-64
Cc1noc2ncnc(Sc3ccc(Br)cc3)c12,66*,8,-16,1,76*,64*
Cc1noc(C)c1NC(=O)N(C)C[C@@H]1Oc2c(NS(=O)(=O)c3ccc(Cl)cc3)cccc2C(=O)N([C@@H](C)CO)C[C@@H]1C,x,1,-3,-1,11,x
O=C(ONC(=O)C1CCCCC1C(=O)NOC(=O)c1ccccc1)c1ccccc1 (stereo unspecified),51*,1,2,0,35,27
CC(=O)c1cccc(-c2csc3ncnc(Sc4nnnn4C)c23)c1,75*,-2,13,0,u,19
COC(=O)c1cc(OC)c(OC)cc1N=CC1=C(O)CC(C)(C)CC1=O,56*,x,x,x,-20,-9
COCCN(CC(=O)NC1CCCCC1)C(=O)/C=C/C(=O)c1ccc(OC)cc1O,74*,39,12,1,u,58*
C=C[C@]1(C)C=C2CC[C@H]3[C@@](C)(CCC[C@@]3(C)C(=O)O)[C@@H]2CC1,-16,x,x,x,x,32
C[C@@H]1CN([C@@H](C)CO)S(=O)(=O)c2ccc(Br)cc2O[C@@H]1CN(C)C(=O)C1CCC1,x,-7,x,-1,7,x
CC1(C)CC(NC(=O)COc2ccc([N+](=O)[O-])cc2)CC(C)(C)N1,-22,15,-2,0,19,4
CCCCn1c(CN2CCN(c3cccc(Cl)c3)CC2)nc2c1c(=O)[nH]c(=O)n2C,17,58*,x,x,11,0
COc1ccc(NC(=O)N(C)C[C@@H]2Oc3ccc(NC(=O)CCCCCC(=O)Nc4ccccc4N)cc3CC(=O)N([C@H](C)CO)C[C@@H]2C)cc1,x,3,x,-1,-12,x
CC(C)NC(=O)N1C[C@H]2[C@@H](c3ccccc31)[C@@H](CO)N2C(=O)c1ccccn1,x,2,x,0,-32,x
O=C1C=CC2C3C(=O)N(c4ccccc4)C(=O)C3C1N2Cc1ccccc1 (stereo unspecified),95*,60*,x,0,x,55*
CC(=O)Nc1cc2nn(-c3ccccc3)nc2cc1Cl,28,x,-3,x,x,-27
